# Assay results from article PMC7993281 (Clinical and Translational Science, 2020).
# Key:
# [1] = tested on: organic cation transporter 2; details: in vitro; ref Idorsia Pharmaceuticals Ltd, unpublished data; cited from earlier work
# [2] = tested on: glucosylceramide (GlcCer) plasma concentration; assay: MAD study pharmacodynamics: plasma GlcCer; type: in vivo, human
# In short: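 Healthy men and women (1:1), 8 active and 2 placebo per cohort. Oral 30, 100, 300 or 1,000 mg b.i.d. for 7 days. Morning dose after a 10-hour fast, evening dose 2 hours after dinner. Plasma sampled on Days 1, 2, 4 and 7 and at 24, 48 and 72 h after the last dose. Validated LC-MS/MS. Percent change from Day 1 predose.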
# [3] = SAD study tolerability/safety; type: in vivo, human
# In short: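 Healthy men aged 18–55 years, single oral doses of 10–2,000 mg, 6 active and 2 placebo per cohort, staggered dosing. Fasted dosing, plus a fed period in the 300 mg cohort after at least 7 days washout. Subjects were confined until 48 h post-dose, with follow-up at 29–34 days. AEs, vital signs, ECG, examination and laboratory tests were summarised descriptively.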
# Single-ascending dose = type: in vivo, human; details: for Tmax / half-life / CL renal: human, oral; for Tmax / half-life: plasma
# In short: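 Healthy men, single oral 10–2,000 mg after a 10-hour fast. The 300 mg cohort was repeated 30 min after a high-fat, high-calorie breakfast following at least 7 days washout. Plasma sampled up to 48 h; 300 mg urine collected at 0–12, 12–24 and 24–48 h. Validated LC-MS/MS with noncompartmental analysis. Fed/fasted GMR with 90% CI; Tmax compared by nonparametric median difference.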
# [4] = MAD study tolerability/safety; type: in vivo, human
# In short: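 Healthy men and women aged 18–55 years, BMI 18–30 kg/m2, 8 active and 2 placebo per cohort. Oral 30–1,000 mg b.i.d. for 7 days with staggered dosing. Subjects were confined until 72 h after the last dose, with follow-up at 29–34 days. AEs, vital signs, ECG, physical examination and clinical laboratory tests were recorded and summarised descriptively.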
# [5] = SAD, all doses, fasted conditions, 36 subjects
# [6] = MAD 300 mg b.i.d. for 7 days (n = 8)
structure (smiles),measurement,setting,value
"CCCCCN1C[C@H](O)[C@@H](O)[C@H](O)[C@@H]1CO [sinbaglustat, (2S,3R,4R,5S)‐2‐(hydroxymethyl)‐1‐pentylpiperidine‐3,4,5‐triol]",organic cation transporter 2 interaction,[1],a substrate and an inhibitor
same,GlcCer during the treatment period,[2]; 30 mg b.i.d.,remained at baseline
same,GlcCer increase from baseline concentration,"[2]; 30 mg b.i.d., 72 hours after the last dose",32%
same,GlcCer percentage change from baseline,"[2]; 100 mg b.i.d., 48 hours after the last dose",–7%
same,GlcCer percentage change from baseline,"[2]; 300 mg b.i.d., 72 hours after the last dose",–1%
same,GlcCer percentage change from baseline,"[2]; 1,000 mg b.i.d., 72 hours after the last dose",–19%
same,reduction in GlcCer,"[2]; highest tested dose (1,000 mg b.i.d.), repeated treatment",72%
same,"AEs in the 30, 300, and 2,000 mg cohort",[3]; SAD,No AE was reported
same,Dizziness (subjects),[3]; SAD 10 mg (n = 6),1
same,Number of subjects with at least 1 AE,[3]; SAD 10 mg (n = 6),1
same,Total number of AEs,[3]; SAD 10 mg (n = 6),1
same,Number of subjects with at least 1 AE,[3]; SAD 100 mg (n = 6),3
same,Rash (subjects),[3]; SAD 100 mg (n = 6),1
same,Total number of AEs,[3]; SAD 100 mg (n = 6),3
same,AEs under fed conditions,[3]; SAD 300 mg fed,no AE was reported
same,Headache (subjects),"[3]; SAD 1,000 mg (n = 6)",2
same,Nausea (subjects),"[3]; SAD 1,000 mg (n = 6)",1
same,Number of subjects with at least 1 AE,"[3]; SAD 1,000 mg (n = 6)",3
same,Palpitations (subjects),"[3]; SAD 1,000 mg (n = 6)",1
same,Viral upper respiratory tract (subjects),"[3]; SAD 1,000 mg (n = 6)",1
same,Vomiting (subjects),"[3]; SAD 1,000 mg (n = 6)",1
same,subjects reporting AEs (of 36 treated),"[3]; SAD, all doses, fasted conditions",7
same,subjects reporting AEs,[3]; [5],19%
same,total AEs reported,[3]; [5],13
same,"serious AEs, severe AEs, AEs leading to discontinuation","[3]; whole study (SAD and MAD), up to end‐of‐study","No serious AEs, severe AEs, or AEs leading to study or treatment discontinuation occurred"
same,fraction of dose excreted unchanged in urine,Single-ascending dose; 300 mg single dose,About half
same,"median difference in Tmax, fed vs fasted","Single-ascending dose; 300 mg single dose, high‐fat, high‐calorie meal, 90% CI 0.50–1.70",1 h
same,Tmax,"Single-ascending dose; 100 mg, single dose 100 mg, fasted, median (range)",1.4 h
same,Tmax,"Single-ascending dose; 300 mg, single dose 300 mg fasted, median (range)",0.9 h
same,Tmax,"Single-ascending dose; 300 mg, single dose 300 mg fed, median (range)",2.25 h
same,half-life,Single-ascending dose; 1000 mg,11.6 h
same,Tmax,"Single-ascending dose; 1000 mg, single dose 1,000 mg, fasted, median (range)",1.5 h
same,Tmax,"Single-ascending dose; 2000 mg, single dose 2,000 mg, fasted, median (range)",2 h
same,CL renal,"Single-ascending dose; urine and plasma, 300 mg",225 mL/min
same,CL renal,"Single-ascending dose; male, plasma and urine, 300 mg",225 mL/min
same,half-life,Single-ascending dose; male,~12 h
same,Tmax,"Single-ascending dose; male, across single doses 10 to 2,000 mg",0.9 to 2 h
same,duration of distribution phase,Single-ascending dose; single dose,~ 24 hours
same,"UPE, percentage of dose excreted unchanged in urine","Single-ascending dose; single dose 300 mg fasted, geometric mean (95% CI)","48.74 (43.53, 54.59) %"
same,Dizziness (subjects),[4]; MAD 30 mg b.i.d. (n = 8),4
same,Headache (subjects),[4]; MAD 30 mg b.i.d. (n = 8),2
same,Muscle twitching (subjects),[4]; MAD 30 mg b.i.d. (n = 8),1
same,Pain in extremity (subjects),[4]; MAD 30 mg b.i.d. (n = 8),1
same,Viral upper respiratory tract (subjects),[4]; MAD 30 mg b.i.d. (n = 8),1
same,Total number of AEs,[4]; MAD 30 mg b.i.d. for 7 days (n = 8),13
same,Dizziness (subjects),[4]; MAD 100 mg b.i.d. (n = 8),2
same,Fatigue (subjects),[4]; MAD 100 mg b.i.d. (n = 8),1
same,Total number of AEs,[4]; MAD 100 mg b.i.d. for 7 days (n = 8),8
same,Dizziness (subjects),[4]; MAD 300 mg b.i.d. (n = 8),1
same,Headache (subjects),[4]; MAD 300 mg b.i.d. (n = 8),2
same,Nausea (subjects),[4]; MAD 300 mg b.i.d. (n = 8),1
same,Rash (subjects),[4]; MAD 300 mg b.i.d. (n = 8),1
same,Number of subjects with at least 1 AE,[4]; [6],4
same,Total number of AEs,[4]; [6],8
same,Constipation (subjects),"[4]; MAD 1,000 mg b.i.d. (n = 8)",1
same,Decreased appetite (subjects),"[4]; MAD 1,000 mg b.i.d. (n = 8)",3
same,Diarrhea (subjects),"[4]; MAD 1,000 mg b.i.d. (n = 8)",2
same,Dizziness (subjects),"[4]; MAD 1,000 mg b.i.d. (n = 8)",3
same,Fatigue (subjects),"[4]; MAD 1,000 mg b.i.d. (n = 8)",2
